According to article PMC7332231 (Journal of the American Chemical Society, 2020):

Experiments:
YWHAE = molecular target: T1, YWHAE (Homo sapiens, UniProt P62258); assay: competitive SILAC chemical proteomics in DM93 soluble proteome; assay type: cell-based
T1 sequence (P62258 1-255): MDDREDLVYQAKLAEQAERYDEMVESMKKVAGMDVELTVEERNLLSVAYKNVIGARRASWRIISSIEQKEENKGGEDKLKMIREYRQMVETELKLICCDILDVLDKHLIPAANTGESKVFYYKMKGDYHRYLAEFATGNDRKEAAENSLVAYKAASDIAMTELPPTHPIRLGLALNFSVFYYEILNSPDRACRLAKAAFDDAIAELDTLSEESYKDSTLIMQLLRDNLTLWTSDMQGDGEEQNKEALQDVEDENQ

DPP3 = molecular target: T2, DPP3 (Homo sapiens, UniProt Q9NY33); assay: peptidase substrate assay; assay type: biochemical
T2 sequence (Q9NY33 2-737): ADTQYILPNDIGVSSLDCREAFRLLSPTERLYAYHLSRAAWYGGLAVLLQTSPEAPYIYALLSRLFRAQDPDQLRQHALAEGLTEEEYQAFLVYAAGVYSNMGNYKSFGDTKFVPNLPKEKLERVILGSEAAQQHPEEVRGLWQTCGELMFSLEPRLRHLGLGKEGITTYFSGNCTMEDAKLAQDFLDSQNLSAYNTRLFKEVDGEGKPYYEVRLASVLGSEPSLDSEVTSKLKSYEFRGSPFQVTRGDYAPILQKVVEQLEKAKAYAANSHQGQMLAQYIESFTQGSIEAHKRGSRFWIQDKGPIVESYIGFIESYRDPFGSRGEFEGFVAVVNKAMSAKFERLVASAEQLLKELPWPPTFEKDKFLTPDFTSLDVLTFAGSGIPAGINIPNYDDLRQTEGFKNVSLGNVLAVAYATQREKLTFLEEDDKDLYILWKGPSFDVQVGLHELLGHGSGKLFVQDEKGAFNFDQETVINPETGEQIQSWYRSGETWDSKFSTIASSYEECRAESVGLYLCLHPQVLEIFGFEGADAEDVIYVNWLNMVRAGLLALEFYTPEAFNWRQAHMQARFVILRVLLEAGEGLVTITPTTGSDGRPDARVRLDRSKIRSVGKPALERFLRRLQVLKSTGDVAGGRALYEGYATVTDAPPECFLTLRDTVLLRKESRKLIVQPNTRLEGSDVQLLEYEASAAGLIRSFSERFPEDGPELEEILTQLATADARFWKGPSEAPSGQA
Outline: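 Purified DPP3 was exposed to test compound over a concentration series, and its catalytic activity was read by a peptidase substrate assay. IC50 was reported with 95% confidence intervals; data are mean ± s.e.m. from n = 3 biologically independent experiments. Y417 engagement was measured by quantitative chemical proteomics with the HHS-482 probe on soluble proteome from HEK293T cells expressing recombinant human DPP3 (n = 2).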

[1] = molecular target: glutathione S-transferase Pi (GSTP1) (Homo sapiens, UniProt P09211); assay: GSH substrate assay in recombinant GSTP1 lysates; assay type: biochemical
glutathione S-transferase Pi (GSTP1), sequence (P09211 2-210): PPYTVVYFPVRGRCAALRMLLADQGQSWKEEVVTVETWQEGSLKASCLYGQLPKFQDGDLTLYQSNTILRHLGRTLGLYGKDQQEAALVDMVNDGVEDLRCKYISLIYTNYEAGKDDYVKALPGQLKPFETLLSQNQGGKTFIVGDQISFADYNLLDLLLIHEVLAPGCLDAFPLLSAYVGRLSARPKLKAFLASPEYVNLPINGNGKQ

Row | Structure (SMILES) | competitive SILAC chemical proteomics in DM93 soluble proteome (50 μM) (YWHAE) | IC50 (DPP3) | IC50 [1]
1 | COc1ccc(-c2ncn(S(=O)(=O)c3ccc(-c4ccccc4)cc3)n2)cc1 [JWB142] | > 6 SILAC ratio (SR) | 17 µM | 
2 | O=S(=O)(c1ccc2ccccc2c1)n1cnc(-c2ccncc2)n1 [JWB198] |  |  | 16 µM
